High-throughput results as filed in PubChem.
Hits are enriched below; roughly 2.2% of the tested compounds scored in any of these assays.
Cneo AK release: Cryptococcus neoformans cell lysis inducers, primary screen, AK release luminescence, single concentration. C. neoformans lysis, adenylate kinase release luminescence, 4 h; normalised: neutral wells 0, clomiphene wells 100. lysis activity, % at 15 µM. 360,000 tested, 0.2% active;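 active means mean lysis activity across replicates of at least 80%, whatever share of replicates individually reach that level; inactive means mean lysis activity below 80%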
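Material – log-phase Cryptococcus neoformans yeast cells · Input – 5 × 10^6 yeast cells/mL · Medium – fresh YPD growth medium · Doses – single compound concentration per well · Timing – static 4 h at 37 °C with compound, 1 h detection · Detection – adenylate kinase release luminescence · Read-out – signal increase indicating cell lysis · Control set – Clomiphene as positive lysis control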
Ecoli rRNA inh: reduced GFP signal of wild-type E. coli, primary screen, bacterial rRNA inhibitor project, GFP/RFP fluorescence, OD600, single point | E. coli WT GFP vs humanized-ribosome RFP mutants, 24 h; hits give low values; DMSO median 0, no signal -100 | GFP signal change (wild-type ribosome), % (no concentration beside the values) | 350,000 tested, 1.6% active | AID 720706, 2013;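 active means significant combined selectivity score with lowered wild-type GFP, culture density cut under 30%, mutant RFP and density less affected; inactive means any of these conditions unmet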
Yeast superoxide: reduction of superoxide in aged yeast, primary screen, HTS; 330,000 tested, 0.18% active; AID 2690, 2010; superoxide response (% of plate mean), % at 10 µM; S. cerevisiae aged cells, superoxide DHE fluorescence; hits give low values;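 active means superoxide response under a set limit, about three screen SD below normal, cut at about 65% in these data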;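 further: yeast aged for seven days with compound at 30 °C before DHE staining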
SUMO Mot1 rescue: yeast Mot1-301 growth rescue at high temperature, primary screen, SUMOylation pathway inhibitor project, S. cerevisiae, ATP luminescence, 38.5C; AID 2716, 2010; S. cerevisiae Mot1-301 growth rescue; percent above DMSO median, 100 means doubled; growth rescue, % at 18.8 µM; 320,000 tested, 1% active;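 active means every valid replicate shows activation above 250% relative to neutral control wells; inactive means the rest, any valid replicate at or below 250%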
PglD DTNB: C. jejuni PglD acetyltransferase inhibitors, primary screen, biochemical, DTNB colorimetric, single point; purified PglD enzyme, DTNB colorimetric CoA detection; 360,000 tested, 0.098% active; UDP-N-acetylbacillosamine N-acetyltransferase PglD (Campylobacter jejuni); inhibition, % at 12.5 µM; AID 602405, 2012; in the data active means inhibition above about 16%, passing the limit was not always enough
Hits are given with their value; i = inactive; nt = not tested or not shown.

SMILES | Cneo AK release | Ecoli rRNA inh | Yeast superoxide | SUMO Mot1 rescue | PglD DTNB
COc1ccc(/C=C/C(=O)Nc2cccc(F)c2)cc1S(=O)(=O)N1CCOCC1 | i | -27 | i | i | i
CC(C(=O)NC1C=CS(=O)(=O)C1)N1C(=O)/C(=C/c2cccc(Cl)c2)SC1=S (stereo not given) | nt | -28 | i | i | nt
COc1ccc(C2CC(c3ccc4ccccc4c3)=NN2C(=O)CNC2CCCCC2)cc1 (stereo not given) | i | i | i | i | i
O=C(C[C@H]1C[C@@H]2c3cc(NC(=O)CC4CC4)ccc3O[C@@H]2[C@H](CO)O1)NCc1ccccc1F | i | i | nt | nt | i
COCCCNCCCCOc1ccc(Br)cc1Cl | i | i | i | 280 | i
CCCC(=O)N1CCN(c2nc3c(OC)ccc(Cl)c3s2)CC1 | i | -36 | i | i | i
C[C@H](CO)N1C[C@H](C)[C@H](CN(C)Cc2ccc(C(F)(F)F)cc2)Oc2c(cccc2N(C)C)C1=O | i | i | nt | nt | i
Cc1ccc(C)c(OCCCN2CCc3ccccc3C2)c1 | i | i | i | 320 | i
CC(=O)NC(c1ccc(C)cc1)c1cc([N+](=O)[O-])c2cccnc2c1O (stereo not given) | nt | -25.0 | i | i | nt
COc1ccc(Nc2nc(N)nc(CSC(=S)N3CCCCC3C)n2)cc1 (stereo not given) | nt | -22.4 | i | i | nt
Cc1oc(-c2ccc(-c3ccccc3)cc2)nc1CN(C)C1CCOC1 (stereo not given) | i | -23 | i | i | i
Nc1nc(Nc2ccccc2)nc(N2CCOCC2)c1[N+](=O)[O-] | i | nt | i | i | i
Cn1c(SCC(=O)N2CCOCC2)nnc1-c1ccco1 | i | i | i | 353 | i
CC1=C(C(=O)OCC(Br)(Br)Br)C(c2cccc([N+](=O)[O-])c2)NC(=O)N1CCCC(=O)O (stereo not given) | i | -20 | i | i | i
O=C1OCCC1Sc1nnnn1-c1ccccc1 (stereo not given) | i | nt | i | i | i
Cc1ncc(CN2CCCC(C(=O)Nc3ccc(-c4cccc(F)c4)cc3)C2)s1 (stereo not given) | i | -30.6 | i | i | i
Cn1cnc(S(=O)(=O)N2C[C@H](O)COC[C@@H]3O[C@@H](CC(=O)NCc4ccc(F)cc4)CC[C@H]32)c1 | i | i | nt | nt | i
COc1ccc2c(c1OC)C(=O)OC2Nc1ccccn1 (stereo not given) | i | nt | i | nt | i
CCCC(O)(c1ccc(Cl)cc1)C(CN1CCOCC1)c1ccc(Cl)cc1 (stereo not given) | i | i | i | 291.6 | i
O=C(C[C@@H]1C[C@H]2c3cc(NS(=O)(=O)c4ccccc4)ccc3O[C@H]2[C@H](CO)O1)NCC(F)(F)F | i | i | nt | nt | i
C[C@@H]1CN([C@H](C)CO)C(=O)c2cccc(NS(=O)(=O)c3ccc(Cl)cc3)c2O[C@H]1CN(C)C(=O)Nc1ccccc1 | i | i | nt | nt | i
O=C1NC[C@H](CCCCN2C[C@H](Cc3ccccc3)N(CCc3ccc(O)cc3)C(=O)C2=O)N(CCc2ccc(O)cc2)C1=O | nt | i | nt | nt | nt
COc1ccc(N2CCN(c3ccc(N4C(=O)CC(C)C4=O)cc3[N+](=O)[O-])CC2)cc1 (stereo not given) | i | -29 | i | i | i
CCOC(=O)c1sc(-c2ccc(Br)cc2)cc1N | i | -33.8 | i | i | i
CC(C)NC(=O)Nc1ccc2c(c1)C(=O)N([C@@H](C)CO)C[C@H](C)[C@@H](CN(C)Cc1ccc3c(c1)OCO3)OCCCC[C@@H](C)O2 | 101.7 | i | nt | nt | i
O=C(C[C@@H]1CC[C@H]2[C@@H](COC[C@H](O)CN2C(=O)c2ccccc2F)O1)NCc1ccc(Cl)c(Cl)c1 | i | i | nt | nt | i
Cc1ccccc1OCc1nnc(SCC(=O)N2CCc3ccccc32)n1C | i | nt | i | i | i
CC(C)(C)OC(=O)NCCC(=O)N/N=C/c1cccc2cccnc12 | i | -16.3 | i | i | i
Cc1ccc(Cc2cc(-c3ccc(C)cc3)n[nH]c2=O)cc1 | i | i | i | i | i
COc1ccc(C2CC(c3ccc4ccccc4c3)=NN2C(=O)CN2CCC(C(N)=O)CC2)cc1 (stereo not given) | i | -48 | i | i | i
